Results on eight molecules are retold here after PMC5551398 (Biochemistry, 2017).

Bridge positions count the residues as written; N and C are the ends. Primed or numbered codes have the meaning given here. Ends that are not written are not given here. Peptide text beside a SMILES is read from it. * marks the point of attachment. FITC = O=C1OC2(c3ccc(O)cc3Oc3cc(O)ccc32)c2ccc(NC(=S)*)cc21; Biotin = O=C1N[C@H]2[C@H](CS[C@H]2CCCCC(=O)*)N1; FITC′ = fluorescein isothiocyanate label; Ahx = NCCCCCC(=O)O

The target in assay [1] is T1, MBP-CTR ECD (hCTR.36-151) (Homo sapiens, UniProt P30988).
T1 sequence (P30988 36-151): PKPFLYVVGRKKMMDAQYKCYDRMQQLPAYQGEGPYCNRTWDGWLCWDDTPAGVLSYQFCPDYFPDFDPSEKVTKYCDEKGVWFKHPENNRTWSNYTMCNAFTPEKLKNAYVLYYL
In words: FP saturation peptide-binding assay, MBP-CTR ECD WT. A digest of the protocol: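 MBP-CTR ECD was produced in HEK293S GnTI− cells and left untreated, digested with Endo H (4 µl of 500 U/µl, GlycoBuffer 3, 22°C, 30 min), or given heat-inactivated Endo H (75°C, 10 min). Digests were serially diluted (top 3 µM) and titrated against 10 nM FITC-AC413(6-25) Y25P, 1 h, dark, room temperature, HEPES pH 7.4 buffer. Anisotropy corrected for intensity quenching. Duplicate samples.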

The next assay has as its target T2, MBP-CTR ECD (Homo sapiens, UniProt P30988).
T2 sequence (P30988 36-151): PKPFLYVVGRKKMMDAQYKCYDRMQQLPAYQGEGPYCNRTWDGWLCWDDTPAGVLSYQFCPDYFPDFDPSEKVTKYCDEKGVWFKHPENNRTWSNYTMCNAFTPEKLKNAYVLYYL
In words: Competition AlphaLISA peptide-binding assay. Put shortly: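 Binding by AlphaLISA competition. MBP-CTR ECD from transfected HEK293T cells (150 nM) was mixed with 150 nM biotinylated sCT and competitor peptide. Luminescence read at 680/615 nm. Three independent experiments, duplicate samples.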

The target in assay [2] is T3, MBP-hCTR.36-151-H6 produced in HEK293T cells (human, UniProt P30988-2 36-151, complex N-glycans at N73, N125, N130).
T3 sequence (looked up): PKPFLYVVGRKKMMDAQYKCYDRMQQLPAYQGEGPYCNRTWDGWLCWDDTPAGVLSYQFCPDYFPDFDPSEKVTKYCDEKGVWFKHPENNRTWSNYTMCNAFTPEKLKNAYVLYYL
Put plainly: AlphaScreen or HTRF.

Assay [3] addresses T3, MBP-hCTR.36-151-H6 produced in HEK293T …. Put plainly: AlphaScreen or HTRF. The source holds these as a separate data set.
Assay [4] shares this target. Put plainly: fluorescence polarisation.
Assay [5] has the same target. In words: fluorescence polarisation. This is another data set of the same source.
For assay [6], the target named is T4, MBP-RAMP2-(GS)5-CTR ECD-H6 produced in E. coli (human, UniProt O60895 55-140; P30988-2 36-151).
T4 chain: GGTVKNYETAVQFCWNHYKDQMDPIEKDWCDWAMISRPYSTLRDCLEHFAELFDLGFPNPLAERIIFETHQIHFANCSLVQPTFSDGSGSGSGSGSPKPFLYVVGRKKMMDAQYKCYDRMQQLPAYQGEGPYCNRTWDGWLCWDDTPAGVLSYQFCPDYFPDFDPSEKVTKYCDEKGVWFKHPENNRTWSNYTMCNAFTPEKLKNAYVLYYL
Put plainly: fluorescence polarisation.

Assay [7] concerns the target T3, MBP-hCTR.36-151-H6 produced in HEK293T …. In words: fluorescence polarisation. The source holds these as a separate data set.
For assay [8] the target is unchanged. Put plainly: fluorescence polarisation. The source holds these as a separate data set.
Assay [9] has as its target T5, MBP-hCTR.36-151-H6 produced in HEK293S GnTI- cells (human, UniProt P30988-2 36-151, core N-glycans (Man5GlcNAc2) at N73, N125, N130).
T5 sequence (looked up): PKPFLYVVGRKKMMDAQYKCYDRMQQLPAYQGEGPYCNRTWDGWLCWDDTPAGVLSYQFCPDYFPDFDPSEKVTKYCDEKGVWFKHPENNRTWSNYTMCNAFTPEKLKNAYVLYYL
Put plainly: fluorescence polarisation.

For assay [10], the target named is T6, MBP-CTR ECD-H6 produced in E. coli (human, UniProt P30988-2 36-151).
T6 sequence (looked up): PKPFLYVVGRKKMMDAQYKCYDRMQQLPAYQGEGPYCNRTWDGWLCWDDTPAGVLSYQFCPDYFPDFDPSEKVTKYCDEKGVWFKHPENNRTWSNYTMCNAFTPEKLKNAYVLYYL
Put plainly: fluorescence polarisation.

The target of assay [11] is T7, MBP-free H6-CTR ECD (residues 32-140) (human, UniProt P30988-2 32-140).
T7 sequence (looked up): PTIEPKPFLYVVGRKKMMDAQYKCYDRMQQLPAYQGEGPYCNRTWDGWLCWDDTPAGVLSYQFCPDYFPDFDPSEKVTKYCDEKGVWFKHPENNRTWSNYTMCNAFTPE
Put plainly: ITC.

In the case of `CC(C)C[C@H](NC(=O)[C@H](CCCNC(=N)N)NC(=O)[C@@H](NC(=O)[C@H](CC(C)C)NC(=O)[C@H](Cc1ccccc1)NC(=O)[C@H](CC(N)=O)NC(=O)[C@H](C)NC(=O)CCCCCNC(=S)Nc1ccc2c(c1)C(=O)OC21c2ccc(O)cc2Oc2cc(O)ccc21)C(C)C)C(=O)N[C@@H](CCC(N)=O)C(=O)N[C@H](C(=O)N[C@@H](Cc1ccc(O)cc1)C(=O)N1CCC[C@H]1C(=O)N[C@@H](CCCNC(=N)N)C(=O)N[C@H](C(=O)N[C@@H](CC(N)=O)C(=O)N[C@H](C(=O)NCC(=O)N[C@@H](C)C(=O)N[C@@H](CC(N)=O)C(=O)N[C@H](C(=O)N1CCC[C@H]1C(N)=O)[C@@H](C)O)C(C)C)[C@@H](C)O)[C@@H](C)O` [FITC-AC413(6-25) Y25P] ({FITC-Ahx}-ANFLVRLQTYPRTNVGANTP-NH2), the dissociation constant (Kd) in assay [1] was 115 nM. Moreover, the IC50 on MBP-CTR ECD is 47.9 nM.
Molecule “ANFLVRLQTYPRTNVGANTP-NH2 [AC413(6-25) Y25P, reference compound]” had an IC50 at MBP-CTR ECD of 708 nM.

B1: FITC-Ahx (aminohexanoic acid)-AC413(6-25) Y25P (peptide)
peptide: {FITC′-Ahx}-ANFLVRLQTYPRTNVGANTP-NH2
In the case of B1, 47.9 nM corresponded to half-maximal inhibition in [2] (IC50). In assay [3], this molecule came in with a pIC50 of 7.32. This molecule also had a Kd in assay [4] of 115 nM. This molecule came in with a pKD in [5] of 6.94.

B2: FITC-Ahx-AC413(6-25) (peptide)
peptide: {FITC-Ahx}-ANFLVRLQTYPRTNVGANTY-NH2
B2: in [6], the Kd came out at 4570 nM.

B3: AC413(6-25) Y25P (peptide)
peptide: ANFLVRLQTYPRTNVGANTP-NH2
As to B3, the affinity in assay [7] corresponds to a Ki of 631 nM. In assay [8], this molecule showed a pKI of 6.2. In assay [3], the negative-log IC50 (pIC50) came to 6.15.

B4: sCT(8-32) (peptide)
peptide: VLGKLSQELHKLQTYPRTNTGSGTP-NH2
Consider B4, for which the Ki was roughly 3000 nM in [9], roughly 3000 nM in assay [7] and roughly 25000 nM in assay [10]. This molecule registered a Kd in assay [11] of 16000 nM. In addition, the dH in assay [11] was -24.2 kcal/mol. Besides, the “stoichiometry N” value in assay [11] came to 1.17.

B5: Biotin-sCT C1A/C7A (peptide)
peptide: Biotin-ASNLSTAVLGKLSQELHKLQTYPRTNTGSGTP-NH2
SMILES: CC(C)C[C@H](NC(=O)[C@H](CCCCN)NC(=O)CNC(=O)[C@H](CC(C)C)NC(=O)[C@@H](NC(=O)[C@H](C)NC(=O)[C@@H](NC(=O)[C@H](CO)NC(=O)[C@H](CC(C)C)NC(=O)[C@H](CC(N)=O)NC(=O)[C@H](CO)NC(=O)[C@H](C)NC(=O)CCCC[C@@H]1SC[C@@H]2NC(=O)N[C@@H]21)[C@@H](C)O)C(C)C)C(=O)N[C@@H](CO)C(=O)N[C@@H](CCC(N)=O)C(=O)N[C@@H](CCC(=O)O)C(=O)N[C@@H](CC(C)C)C(=O)N[C@@H](Cc1c[nH]cn1)C(=O)N[C@@H](CCCCN)C(=O)N[C@@H](CC(C)C)C(=O)N[C@@H](CCC(N)=O)C(=O)N[C@H](C(=O)N[C@@H](Cc1ccc(O)cc1)C(=O)N1CCC[C@H]1C(=O)N[C@@H](CCCNC(=N)N)C(=O)N[C@H](C(=O)N[C@@H](CC(N)=O)C(=O)N[C@H](C(=O)NCC(=O)N[C@@H](CO)C(=O)NCC(=O)N[C@H](C(=O)N1CCC[C@H]1C(N)=O)[C@@H](C)O)[C@@H](C)O)[C@@H](C)O)[C@@H](C)O
As for B5, the binding result in [2] is “binds”.

B6: sCT(1-32) (peptide)
chain: CSNLSTCVLGKLSQELHKLQTYPRTNTGSGTP-NH2
modifications: disulfide 1-7
For B6, the Kd in assay [11] worked out at 35000 nM.
